Measurements from ChEMBL document CHEMBL1136881, “2-(substituted phenyl)amino analogs of 1-methoxyspirobrassinol methyl ether: synthesis and anticancer activity” (Bioorg Med Chem, 2009).
Calls of active or inactive are those of the source. No cut-off for these calls is given here.

Tests used:
Jurkat = assay: Cytotoxicity against human Jurkat cells after 72 hrs by MTT assay; format: functional, cell-based
Outline: (§1)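 MTT microculture assay. Cells were seeded per well at 3 × 10³ (A-549, MCF-7, MDA-MB-231; DMEM), 5 × 10³ (HeLa; RPMI 1640) or 1 × 10⁴ (Jurkat, CEM; RPMI 1640), all with 10% FCS. Final concentrations were 10⁻⁴–10⁻⁶ mol·L⁻¹ (4 levels), for 72 h. MTT was then added for 4 h and SDS for 12 h, and A540 read. IC50 was taken against blank-corrected untreated control.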

MCF7 = assay: Cytotoxicity against human MCF7 cells after 72 hrs by MTT assay; format: functional, cell-based; conditions: MCF7, 72 h; outline: as §1
MDA-MB-231 = assay: Cytotoxicity against human MDA-MB-231 cells after 72 hrs by MTT assay; format: functional, cell-based; conditions: MDA-MB-231, 72 h; outline: as §1
HeLa = assay: Cytotoxicity against human HeLa cells after 72 hrs by MTT assay; format: functional, cell-based
CCRF-CEM = assay: Cytotoxicity against human CCRF-CEM cells after 72 hrs by MTT assay; format: functional, cell-based; outline: as §1
A549 = assay: Cytotoxicity against human A549 cells after 72 hrs by MTT assay; format: functional, cell-based; conditions: A549, 72 h
Bacillus subtilis = assay: Antibacterial activity against Bacillus subtilis CCM 4062 at 20 ug/2.5 ul/6 mm disk after 24 hrs by disk diffusion assay; format: functional, organism-based
Outline: (§2)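 Inoculum was prepared from an overnight blood-agar culture and adjusted in saline to 1.5 × 10⁸ CFU/ml (0.5 McFarland). It was swabbed evenly onto Mueller–Hinton or Sabouraud agar, and paper disks were applied. Plates were incubated 24 h at 37 °C. The read-out was inhibition-zone diameter around the disk, run alongside clinical antimicrobial reference agents.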

Streptococcus pyogenes = assay: Antibacterial activity against Streptococcus pyogenes CCM 4425 at 20 ug/2.5 ul/6 mm disk after 24 hrs by disk diffusion assay; format: functional; outline: as §2

Row | Structure (SMILES) | IC50 (Jurkat) [µM] | IC50 (MCF7) [µM] | IC50 (MDA-MB-231) [µM] | IC50 (HeLa) [µM] | IC50 (CCRF-CEM) [µM] | IC50 (A549) [µM] | Activity (Bacillus subtilis) | diameter of the inhibition zone (DIZ) (Streptococcus pyogenes) [mm]
1 | CON1c2ccccc2[C@@]2(CN=C(SC)S2)[C@@H]1Nc1ccccc1 (relative stereo) | 17.8 | 100 | 62 | 25.8 | 31.8 | 100 |  | 
2 | CON1c2ccccc2[C@@]2(CN=C(SC)S2)[C@H]1Nc1ccc(C)c(C)c1 (relative stereo) | 47.1 | 58 | 100 | 23.8 | 45.5 | 42.6 |  | 
3 | COc1cc([C@@H]2c3cc4c(cc3[C@@H](O[C@@H]3O[C@@H]5CO[C@@H](C)O[C@H]5[C@H](O)[C@H]3O)[C@H]3COC(=O)[C@H]23)OCO4)cc(OC)c1O [ETOPOSIDE] | 1.2 | 10.9 | 21.2 | 3.9 | 1.1 | 14.3 |  | 
4 | CON1c2ccccc2[C@@]2(CN=C(SC)S2)[C@H]1Nc1ccccc1Cl (relative stereo) | 43 | 100 | 100 | 100 | 75.8 | 82 |  | 
5 | CON1c2ccccc2[C@@]2(CN=C(SC)S2)[C@H]1Nc1ccc(Cl)cc1 (relative stereo) | 100 | 28.5 | 20.7 | 22.3 | 100 | 22.3 |  | 
6 | CON1c2ccccc2[C@@]2(CN=C(SC)S2)[C@@H]1Nc1ccc(Cl)c(Cl)c1 (relative stereo) | 10 | 100 | 35.5 | 15.4 | 100 | 24.7 |  | 
7 | CO[C@@H]1N(OC)c2ccccc2[C@@]12CN=C(SC)S2 (relative stereo) | 57.4 | 100 | 100 | 53.2 | 100 | 100 |  | 
8 | CON1c2ccccc2[C@@]2(CN=C(SC)S2)[C@H]1Nc1ccc(Cl)c(Cl)c1 (relative stereo) | 21 | 22.6 | 20.7 | 21.8 | 22.6 | 21.1 | Active | 
9 | CON1c2ccccc2[C@@]2(CN=C(SC)S2)[C@@H]1Nc1ccc(C(F)(F)F)cc1 (relative stereo) | 41.8 | 100 | 88 | 81.9 | 74.3 | 1 | Active | 
10 | CON1c2ccccc2[C@@]2(CN=C(SC)S2)[C@H]1Nc1ccc([N+](=O)[O-])cc1 (relative stereo) | 100 | 88 | 100 | 100 | 54.5 | 30.2 |  | 
11 | COc1ccc(N[C@H]2N(OC)c3ccccc3[C@@]23CN=C(SC)S3)cc1 (relative stereo) | 69.4 | 100 | 64 | 100 | 15.5 | 100 |  | 
12 | CO[C@H]1N(OC)c2ccccc2[C@@]12CN=C(SC)S2 (relative stereo) | 30.2 | 100 | 100 | 48.9 | 100 | 100 |  | 
13 | CON1c2ccccc2[C@@]2(CN=C(SC)S2)[C@@H]1Nc1ccc([N+](=O)[O-])cc1 (relative stereo) | 10 | 100 | 100 | 50 | 100 | 100 |  | 
14 | CON1c2ccccc2[C@@]2(CN=C(SC)S2)[C@H]1Nc1ccccc1 (relative stereo) | 100 | 100 | 100 | 31.9 | 100 | 100 |  | 
15 | CON1c2ccccc2[C@@]2(CN=C(SC)S2)[C@@H]1Nc1ccc(Cl)cc1 (relative stereo) | 30.7 | 100 | 100 | 44.8 | 37.4 | 85.9 |  | 
16 | CON1c2ccccc2[C@@]2(CN=C(SC)S2)[C@@H]1Nc1ccc(Br)cc1 (single isomer, unassigned) | 29.3 | 100 | 100 | 55.7 | 54.8 | 100 |  | 7
17 | CON1c2ccccc2[C@@]2(CN=C(SC)S2)[C@@H]1Nc1ccccc1Cl (relative stereo) | 29.4 | 100 | 100 | 76.8 | 36 | 100 |  | 
18 | CON1c2ccccc2[C@@]2(CN=C(SC)S2)[C@@H]1Nc1ccc(C)c(C)c1 (relative stereo) | 10 | 100 | 100 | 54.9 | 100 | 100 |  | 
19 | COc1ccc(N[C@@H]2N(OC)c3ccccc3[C@@]23CN=C(SC)S3)cc1 (relative stereo) | 34.8 | 100 | 100 | 81.5 | 10 | 73.9 |  | 
20 | CON1c2ccccc2[C@@]2(CN=C(SC)S2)[C@H]1Nc1ccc(C(F)(F)F)cc1 (relative stereo) | 28.4 | 66.8 | 31.1 | 34.9 | 54 | 46.6 | Active | 
21 | CON1c2ccccc2[C@@]2(CN=C(SC)S2)[C@H]1Nc1ccc(Br)cc1 (relative stereo) | 33.4 | 34.1 | 100 | 81.5 | 28.7 | 35.1 |  | 
22 | CON1c2ccccc2[C@@]2(CN=C(SC)S2)[C@@H]1Oc1ccccc1 (relative stereo) | 100 | 100 | 100 | 100 | 100 | 100 |  | 
23 | CON1c2ccccc2[C@@]2(CN=C(SC)S2)[C@@H]1Nc1ccc(C)cc1 (relative stereo) | 6.6 | 100 | 78.7 | 100 | 64.7 | 100 |  | 
24 | CN[C@@H]1N(OC)c2ccccc2[C@@]12CN=C(SC)S2 (relative stereo) | 100 | 100 | 100 | 33.6 | 100 | 100 |  | 
25 | COc1cccc2c1C(=O)c1c(O)c3c(c(O)c1C2=O)C[C@@](O)(C(=O)CO)C[C@@H]3O[C@H]1C[C@H](N)[C@H](O)[C@H](C)O1 [DOXORUBICIN] | 0.078 | 0.5 | 0.2 |  | 0.09 |  |  | 
26 | CON1c2ccccc2[C@@]2(CN=C(SC)S2)[C@H]1Nc1ccc(C)cc1 (relative stereo) | 33.3 | 100 | 100 | 36.8 | 100 | 100 |  | 
27 | CON1c2ccccc2[C@@]2(CN=C(SC)S2)[C@H]1Oc1ccccc1 (relative stereo) | 100 | 100 | 100 | 100 | 100 | 100 |  | 
